Assay results: PMC2921709 (ChemMedChem, 2010)
Read-outs that look alike come from different tables or passages of the source.

Tests used:
[1] = tested on: HL-60; experiment: MTT growth inhibition, HL-60 promyelocytic leukemia cells; type: cell-based, human; settings: read-out: GI50 HL-60
Outline: (§1)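 Cells seeded at 8 × 10^3 per well in 96-well plates and held 18 h at 37 °C, 5% CO2. Medium then replaced with test compound in complete medium at various concentrations for 72 h continuous exposure. Viability read by MTT. GI50 is the concentration giving 50% proliferation inhibition, from dose–response curves; mean ± SE of ≥3 independent experiments. Media: leukemia lines in RPMI-1640; solid-tumour lines in DMEM with penicillin G 115 U mL−1, streptomycin and 10% FBS.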

[2] = tested on: Jurkat cells; experiment: Annexin V-FITC/PI apoptosis assay; type: cell-based, human; settings: 24 h treatment
Outline: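 Jurkat cells exposed to test compound at various concentrations for 24 or 48 h, then harvested. Co-labelled with annexin V–FITC and PI and analysed by flow cytometry (excitation 488 nm; emission 525 and 585 nm). Reported as mean percentage of annexin-V-positive cells ± SEM, three independent experiments.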

[3] = tested on: HeLa; experiment: MTT growth inhibition, HeLa cervix carcinoma cells; type: cell-based, human; settings: read-out: GI50 HeLa
Outline: as §1

[4] = tested on: IGROV; experiment: MTT growth inhibition, IGROV ovarian cancer cells; type: cell-based, human; settings: read-out: GI50 IGROV
Outline: as §1

[5] = tested on: K562; experiment: MTT growth inhibition, K562 chronic myelogenous leukemia cells; type: cell-based, human; settings: read-out: GI50 K562
Outline: as §1

[6] = tested on: Hep G2; experiment: MTT growth inhibition, HepG2 hepatoma cells; type: cell-based, human; settings: read-out: GI50 Hep G2
Outline: as §1

[7] = tested on: Bovine brain tubulin (colchicine site); experiment: Inhibition of [3H]colchicine binding to tubulin; settings: tubulin 1 μM, [3H]colchicine 5 μM; for Colchicine Binding Inhibition [%], 5 μM: compound 5 μM; for Colchicine Binding Inhibition [%], 1 μM: compound 1 μM
[8] = tested on: RS 4;11; experiment: MTT growth inhibition, RS 4; type: cell-based, human; settings: read-out: GI50 RS 4;11
Outline: as §1

[9] = tested on: Bovine brain tubulin; experiment: Inhibition of tubulin polymerization; type: biochemical; settings: read-out: Tubulin Assembly IC50; tubulin 10 μM; 20 min incubation; ± SD
[10] = tested on: Jurkat; experiment: MTT growth inhibition, Jurkat T-leukemia cells; type: cell-based, human; settings: read-out: GI50 Jurkat
Outline: as §1

[11] = tested on: ML2; experiment: MTT growth inhibition, ML-2 myeloid leukemia cells; type: cell-based, human; settings: read-out: GI50 ML2
Outline: as §1

[12] = tested on: HT-29; experiment: MTT growth inhibition, HT-29 colon adenocarcinoma cells; type: cell-based, human; settings: read-out: GI50 HT-29
Outline: as §1

[13] = tested on: ARO; experiment: MTT growth inhibition, ARO anaplastic thyroid cells; type: cell-based, human; settings: read-out: GI50 ARO
Outline: as §1

[14] = tested on: MCF-7; experiment: MTT growth inhibition, MCF-7 breast adenocarcinoma cells; type: cell-based, human; settings: read-out: GI50 MCF-7
Outline: as §1

[15] = tested on: Jurkat cells; experiment: Flow cytometric cell-cycle analysis; type: cell-based, human; settings: 24 h treatment
Outline: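 Jurkat cells in exponential growth, 5 × 10^5 per sample, exposed to test compound at various concentrations for 24 h. Cells fixed in ice-cold 70% ethanol, treated with lysis buffer containing RNase A and 0.1% Triton X-100, then stained with PI. DNA content measured by flow cytometry and phases assigned from DNA histograms. Mean ± SEM of two independent experiments.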

[16] = tested on: panel of human tumor cell lines; experiment: MTT growth inhibition, whole panel of human tumor cell lines; type: cell-based; settings: 72 h, read-out: GI50, all cell lines tested
Outline: as §1

[17] = tested on: leukemia cells; experiment: MTT growth inhibition, leukemia cell lines; type: cell-based, human; settings: 72 h, MTT
Outline: as §1

[18] = tested on: solid tumor cells; experiment: MTT growth inhibition, solid tumor cell lines; type: cell-based; settings: Homo sapiens, 72 h, read-out: GI50, solid tumor cells
Outline: as §1

[19] = Homo sapiens, Thyroid cell, 72 h

Compound | GI50 ([1]; Homo sapiens, HL-60, 72 h) [nM] | GI50 ([3]; Homo sapiens, HeLa, 72 h) [nM] | GI50 ([4]; Homo sapiens, IGROV, 72 h) [nM] | GI50 ([5]; Homo sapiens, K562, 72 h) [nM] | GI50 ([6]; Homo sapiens, HepG2, 72 h) [nM] | Colchicine Binding Inhibition [%], 5 μM [7] [%] | IC50 [9] [nM] | GI50 ([10]; Homo sapiens, Jurkat, 72 h) [nM] | GI50 ([11]; Homo sapiens, ML-2, 72 h) [nM] | GI50 ([12]; Homo sapiens, HT-29, 72 h) [nM] | GI50 ([14]; Homo sapiens, MCF7, 72 h) [nM] | GI50 ([8]; Homo sapiens, RS4-11, 72 h) [nM] | GI50 [13, 19] [nM] | Colchicine Binding Inhibition [%], 1 μM [7] [%] | also measured
O=c1c(-c2ccccc2)c[nH]c2ccc3[nH]ccc3c12 [Compound 33, 8-Phenyl-3H-pyrrolo[3,2-f]quinolin-9(6H)-one] | > 50000 | > 50000 |  | > 50000 | > 50000 |  |  |  | > 50000 | > 50000 |  |  | > 50000 |  | GI50 [16]: > 50000 nM
COc1ccc(/C=C\c2cc(OC)c(OC)c(OC)c2)cc1O [CA-4, combretastatin A-4, reference compound] |  |  |  |  |  | 98 ± 0.3 |  |  |  |  |  |  |  | 84 ± 3 | 
CCn1cc(C#N)c2c3c(=O)cc(-c4ccccc4)[nH]c3ccc21 [Compound 21, 3-Ethyl-9-oxo-7-phenyl-6,9-dihydro-3H-pyrrolo[3,2-f]quinoline-1-carbonitrile] | 210 ± 10 | > 50000 | > 50000 | 460 ± 8 | > 50000 |  |  | 300 ± 10 | 550 ± 30 | > 50000 | > 50000 | 130 ± 20 | > 50000 |  | activity in the leukemia lines (concentration level, in words) [17]: sub-micromolar; GI50 [18]: > 50000 nM

The next lines start with results.

GI50 ([1]; Homo sapiens, HL-60, 72 h) [nM] | GI50 ([3]; Homo sapiens, HeLa, 72 h) [nM] | GI50 ([4]; Homo sapiens, IGROV, 72 h) [nM] | GI50 ([5]; Homo sapiens, K562, 72 h) [nM] | GI50 ([6]; Homo sapiens, HepG2, 72 h) [nM] | Colchicine Binding Inhibition [%], 5 μM [7] [%] | IC50 [9] [nM] | GI50 ([10]; Homo sapiens, Jurkat, 72 h) [nM] | GI50 ([11]; Homo sapiens, ML-2, 72 h) [nM] | GI50 ([12]; Homo sapiens, HT-29, 72 h) [nM] | GI50 ([14]; Homo sapiens, MCF7, 72 h) [nM] | Compound | GI50 ([8]; Homo sapiens, RS4-11, 72 h) [nM] | GI50 [13, 19] [nM] | Colchicine Binding Inhibition [%], 1 μM [7] [%] | also measured
30 ± 2 | 400 ± 50 | 650 ± 150 | 240 ± 30 | 500 ± 50 | 23 ± 6 | 2400 ± 400 | 50 ± 4 | 300 ± 40 | 850 ± 140 | 850 ± 150 | CCn1ccc2c3c(=O)cc(-c4cccnc4)[nH]c3ccc21 [Compound 13, 3-Ethyl-7-(pyridin-3-yl)-3H-pyrrolo[3,2-f]quinolin-9(6H)-one] | 40 ± 7 | 450 ± 70 |  | induction of apoptotic (annexin-V-positive) cells, in words [2]: lower efficacy; Colchicine Binding Inhibition [%], 50 μM ([7]; compound 50 μM): 65 ± 0.3%; effect on cell-cycle progression (G2/M arrest, in words) [15]: only induced G2/M arrest at yet higher concentrations
 |  |  |  |  | 73 ± 0.7 | 570 ± 20 |  |  |  |  | CCn1ccc2c3c(=O)cc(-c4ccccc4)[nH]c3ccc21 [Compound 38, 3-ethyl-7-PPyQ, reference compound] |  |  | 34 ± 2 | GI50 ([1]; 72 h exposure, MTT, mean ± SE): 0.5 ± 0.02 nM; GI50 ([3]; 72 h exposure, MTT, mean ± SE): 10 ± 8 nM; GI50 ([4]; 72 h exposure, MTT, mean ± SE): 60 ± 10 nM; GI50 ([5]; 72 h exposure, MTT, mean ± SE): 1 ± 0.1 nM; GI50 ([6]; 72 h exposure, MTT, mean ± SE): 50 ± 10 nM; GI50 ([8]; 72 h exposure, MTT, mean ± SE): 2 ± 0.3 nM; GI50 ([10]; 72 h exposure, MTT, mean ± SE): 0.5 ± 0.02 nM; GI50 ([11]; 72 h exposure, MTT, mean ± SE): 1 ± 0.3 nM; GI50 ([12]; 72 h exposure, MTT, mean ± SE): 30 ± 10 nM; GI50 ([13]; 72 h exposure, MTT, mean ± SE): 30 ± 10 nM; GI50 ([14]; 72 h exposure, MTT, mean ± SE): 40 ± 10 nM
> 50000 | > 50000 |  | > 50000 | > 50000 |  |  |  | > 50000 | > 50000 |  | CCn1ccc2c3c(=O)c(-c4ccc(Br)cc4)c[nH]c3ccc21 [Compound 37, 8-(4-Bromophenyl)-3-ethyl-3H-pyrrolo[3,2-f]quinolin-9(6H)-one] |  | > 50000 |  | 
